Assay results published in ChEMBL document CHEMBL4152376, “Optimization of 8-Hydroxyquinolines as Inhibitors of Catechol O-Methyltransferase” (J Med Chem, 2018).

Legend:
[1] = target: T1, Catechol O-methyltransferase (Homo sapiens, UniProt P21964); assay: Inhibition of c-terminal hexa-His tagged human MB-COMT expressed in HEK293 cell membrane homogenate using norepinephrine as substrate after 1 hr in presence of SAM by MTase glo methyltransferase assay
T1 sequence (P21964 whole entry): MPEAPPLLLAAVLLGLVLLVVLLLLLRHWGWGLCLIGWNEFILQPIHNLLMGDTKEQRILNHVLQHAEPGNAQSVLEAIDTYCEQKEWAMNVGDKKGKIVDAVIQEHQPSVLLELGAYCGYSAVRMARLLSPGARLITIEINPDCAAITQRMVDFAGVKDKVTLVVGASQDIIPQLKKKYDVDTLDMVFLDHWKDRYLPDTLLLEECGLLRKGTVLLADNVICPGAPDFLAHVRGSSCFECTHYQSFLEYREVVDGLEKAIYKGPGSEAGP
Summary of the method: (§1)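 Membrane homogenate of HEK293 cells expressing C-terminal His6 MB-COMT (human about 7 ng, rat about 4 ng per well, protein by Bradford […]). 20 µM SAM and 7 µM norepinephrine in 50 mM Tris, 5–10 mM MgCl2, 2.5 mM DTT, pH 6.9, final DMSO 1.5%. 1 h at 37 °C, then MTase-Glo luminescence. […] 4-parameter IC50 fit; triplicate points, three experiments.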

[2] = Clearance in rat hepatocytes assessed as per million cells; type: ADME, cell-based, Hepatocyte; settings: read-out: CLH
[3] = target: T1, Catechol O-methyltransferase; assay: Inhibition of c-terminal hexa-His tagged human S-COMT expressed in HEK293-6E cell membrane homogenate using 7,8-dihydroxy-4-methylcoumarin as substrate after 1 hr in presence of SAM by MTase glo methyltransferase assay
Summary of the method: (§2)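 His6-tagged S-COMT (human or rat), expressed in 293-6E cells and purified by Ni-NTA and size exclusion, 1 ng per well. 20 µM SAM and 10 µM 7,8-dihydroxy-4-methylcoumarin in pH 6.9 Tris/MgCl2/DTT buffer, 1.5% DMSO. 1 h at 37 °C, then MTase-Glo luminescence read against a SAH standard curve. […] 4-parameter IC50; triplicate wells, three runs.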

[4] = target: T2, Catechol O-methyltransferase (Rattus norvegicus, UniProt P22734); assay: Inhibition of c-terminal hexa-His tagged rat MB-COMT expressed in HEK293 cell membrane homogenate using norepinephrine as substrate after 1 hr in presence of SAM by MTase glo methyltransferase assay; summary of the method: as §1
T2 sequence (P22734 whole entry): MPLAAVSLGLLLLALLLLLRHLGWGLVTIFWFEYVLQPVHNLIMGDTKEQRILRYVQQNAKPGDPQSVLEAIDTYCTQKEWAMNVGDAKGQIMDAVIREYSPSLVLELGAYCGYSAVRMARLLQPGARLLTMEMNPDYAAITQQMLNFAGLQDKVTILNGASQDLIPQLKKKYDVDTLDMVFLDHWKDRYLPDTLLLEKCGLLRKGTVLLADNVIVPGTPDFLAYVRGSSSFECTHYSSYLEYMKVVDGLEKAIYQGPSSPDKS

[5] = target: T2, Catechol O-methyltransferase; assay: Inhibition of c-terminal hexa-His tagged rat S-COMT expressed in HEK293-6E cell membrane homogenate using 7,8-dihydroxy-4-methylcoumarin as substrate after 1 hr in presence of SAM by MTase glo methyltransferase assay; summary of the method: as §2
[6] = system: Rattus norvegicus; assay: Oral bioavailability in rat at 3/10 mg/kg; type: ADME, organism-based; settings: in vivo
Summary of the method: (§3)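 Rat pharmacokinetics after a 1 mpk iv dose (n=3) and a 3 or 10 mpk oral dose (n=3).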

[7] = Half life in rat at 1 mg/kg, iv or 3/10 mg/kg, po; type: ADME, organism-based; settings: in vivo; summary of the method: as §3
[8] = system: Rattus norvegicus; assay: Volume of distribution at steady state in rat at 1 mg/kg, iv or 3/10 mg/kg, po; type: ADME, organism-based; settings: in vivo; summary of the method: as §3
[9] = Efflux ratio of permeability in MDCK cells; type: ADME, cell-based, Canis lupus familiaris; settings: dog
Summary of the method: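 Efflux ratio taken as […] transport across P-glycoprotein-expressing MDCK cells.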

[10] = Fraction unbound in rat plasma by equilibrium dialysis; type: ADME, cell-free
Summary of the method: (§4)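 Percent free drug in mouse or rat plasma, measured by equilibrium dialysis.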

[11] = Drug uptake in brain of C57BL/6J mouse at 10 mg/kg, ip measured at 1 hr post dose; type: ADME, organism-based; settings: C57BL/6J, brain, read-out: Drug uptake
Summary of the method: (§5)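 Male C57BL/6J mice (8 weeks), single ip injection of 10 mg/kg suspended in 0.1% Tween80/0.1% antifoam/1% methylcellulose at 10 mL/kg. Two mice per timepoint; at 1 h, plasma separated at 4 °C and brain homogenized in 4 volumes PBS pH 7.4. Total brain and plasma levels measured.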

[12] = Plasma concentration C57BL/6J mouse at 10 mg/kg, ip measured at 1 hr post dose; type: ADME, organism-based; summary of the method: as §5
[13] = Unbound plasma concentration in Sprague-Dawley rat 10 mg/kg, po after 4 hrs by ES-UPLC analysis; type: ADME, organism-based; settings: in vivo
Summary of the method: (§6)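 Sprague Dawley rats given 10 mg/kg po; CSF, plasma and brain collected at 4 h. Drug measured in CSF; free plasma and brain levels computed from total levels using plasma protein and brain tissue binding fractions. Free CSF derived from CSF binding by equilibrium dialysis with pooled rat CSF. Ratios taken from these values.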

[14] = Unbound drug level in brain of Sprague-Dawley rat at 10 mg/kg, po after 4 hrs by ES-UPLC analysis; type: ADME, organism-based; settings: in vivo; summary of the method: as §6
[15] = Drug level in CSF of Sprague-Dawley rat at 10 mg/kg, po after 4 hrs by ES-UPLC analysis; type: ADME, organism-based, Cerebrospinal fluid; settings: read-out: Drug uptake; summary of the method: as §6
[16] = Ratio of drug level in CSF of Sprague-Dawley rat to unbound plasma concentration in Sprague-Dawley rat at 10 mg/kg, po after 4 hrs by ES-UPLC analysis; type: ADME, organism-based; settings: in vivo; summary of the method: as §6
[17] = Ratio of drug level in CSF of Sprague-Dawley rat to unbound brain concentration in Sprague-Dawley rat at 10 mg/kg, po after 4 hrs by ES-UPLC analysis; type: ADME, organism-based; settings: in vivo; summary of the method: as §6
[18] = Ratio of unbound drug level in CSF of Sprague-Dawley rat to unbound plasma concentration in Sprague-Dawley rat at 10 mg/kg, po after 4 hrs by ES-UPLC analysis; type: ADME, organism-based; settings: CSF and plasma; summary of the method: as §6
[19] = system: Rattus norvegicus; assay: In vivo inhibition of COMT in Sprague-Dawley rat assessed as HVA levels in CSF at 10 mg/kg, po measured at 4 hrs post dose by LC-MS analysis relative to control; type: functional; set-up: scale not given: the % may be the effect or the level left
Summary of the method: (§7)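 Male Sprague Dawley rats (176–200 g on arrival) dosed orally at 10 mg/kg in Tween80/antifoam/methylcellulose suspension, 10 mL/kg, vehicle group as control (n=5–10). At 4 h under isoflurane, CSF drawn from cisterna magna. HVA and DOPAC quantified by LC-MS against standards in 0.01 M perchloric acid/aCSF with d5 internal standards. Reported as % of vehicle.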

[20] = system: Rattus norvegicus; assay: In vivo inhibition of COMT in Sprague-Dawley rat assessed as DOPAC levels in CSF at 10 mg/kg, po measured at 4 hrs post dose by LC-MS analysis relative to control; type: functional; summary of the method: as §7
[21] = Protein binding in CSF of Sprague-Dawley rat at 2 uM by equilibrium dialysis; type: ADME, tissue-based, Cerebrospinal fluid; settings: read-out: PB (converted)
Summary of the method: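 Binding in pooled rat CSF measured by equilibrium dialysis at 2 µM test concentration.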

[22] = Substrate activity at P-glycoprotein (unknown origin); type: ADME; settings: human
[23] = Inhibition of P-glycoprotein (unknown origin); settings: human
[24] = target: T3, Broad substrate specificity ATP-binding cassette transporter ABCG2 (Homo sapiens, UniProt Q9UNQ0); assay: Inhibition of BCRP (unknown origin); type: ADME
T3 sequence (Q9UNQ0 whole entry): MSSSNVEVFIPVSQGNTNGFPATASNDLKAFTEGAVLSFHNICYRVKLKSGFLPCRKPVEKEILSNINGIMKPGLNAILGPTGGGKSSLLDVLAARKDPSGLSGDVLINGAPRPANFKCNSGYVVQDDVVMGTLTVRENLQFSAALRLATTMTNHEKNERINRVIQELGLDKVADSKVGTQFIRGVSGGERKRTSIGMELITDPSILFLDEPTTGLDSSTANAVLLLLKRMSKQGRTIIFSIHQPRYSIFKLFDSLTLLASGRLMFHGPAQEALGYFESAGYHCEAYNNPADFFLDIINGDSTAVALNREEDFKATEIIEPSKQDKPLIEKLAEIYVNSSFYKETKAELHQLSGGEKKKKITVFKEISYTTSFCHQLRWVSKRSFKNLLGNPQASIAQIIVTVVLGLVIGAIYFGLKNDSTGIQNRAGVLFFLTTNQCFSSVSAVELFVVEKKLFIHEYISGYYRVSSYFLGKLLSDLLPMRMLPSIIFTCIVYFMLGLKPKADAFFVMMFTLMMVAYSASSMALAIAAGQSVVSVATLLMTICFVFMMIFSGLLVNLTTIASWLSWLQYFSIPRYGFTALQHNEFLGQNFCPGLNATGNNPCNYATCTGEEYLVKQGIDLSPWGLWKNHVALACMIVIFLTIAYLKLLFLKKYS

[25] = target: ATP-binding cassette sub-family C member 2 (Homo sapiens, UniProt Q92887); assay: Inhibition of MRP2 (unknown origin)
Chain of ATP-binding cassette sub-family C member 2 (Q92887 whole entry): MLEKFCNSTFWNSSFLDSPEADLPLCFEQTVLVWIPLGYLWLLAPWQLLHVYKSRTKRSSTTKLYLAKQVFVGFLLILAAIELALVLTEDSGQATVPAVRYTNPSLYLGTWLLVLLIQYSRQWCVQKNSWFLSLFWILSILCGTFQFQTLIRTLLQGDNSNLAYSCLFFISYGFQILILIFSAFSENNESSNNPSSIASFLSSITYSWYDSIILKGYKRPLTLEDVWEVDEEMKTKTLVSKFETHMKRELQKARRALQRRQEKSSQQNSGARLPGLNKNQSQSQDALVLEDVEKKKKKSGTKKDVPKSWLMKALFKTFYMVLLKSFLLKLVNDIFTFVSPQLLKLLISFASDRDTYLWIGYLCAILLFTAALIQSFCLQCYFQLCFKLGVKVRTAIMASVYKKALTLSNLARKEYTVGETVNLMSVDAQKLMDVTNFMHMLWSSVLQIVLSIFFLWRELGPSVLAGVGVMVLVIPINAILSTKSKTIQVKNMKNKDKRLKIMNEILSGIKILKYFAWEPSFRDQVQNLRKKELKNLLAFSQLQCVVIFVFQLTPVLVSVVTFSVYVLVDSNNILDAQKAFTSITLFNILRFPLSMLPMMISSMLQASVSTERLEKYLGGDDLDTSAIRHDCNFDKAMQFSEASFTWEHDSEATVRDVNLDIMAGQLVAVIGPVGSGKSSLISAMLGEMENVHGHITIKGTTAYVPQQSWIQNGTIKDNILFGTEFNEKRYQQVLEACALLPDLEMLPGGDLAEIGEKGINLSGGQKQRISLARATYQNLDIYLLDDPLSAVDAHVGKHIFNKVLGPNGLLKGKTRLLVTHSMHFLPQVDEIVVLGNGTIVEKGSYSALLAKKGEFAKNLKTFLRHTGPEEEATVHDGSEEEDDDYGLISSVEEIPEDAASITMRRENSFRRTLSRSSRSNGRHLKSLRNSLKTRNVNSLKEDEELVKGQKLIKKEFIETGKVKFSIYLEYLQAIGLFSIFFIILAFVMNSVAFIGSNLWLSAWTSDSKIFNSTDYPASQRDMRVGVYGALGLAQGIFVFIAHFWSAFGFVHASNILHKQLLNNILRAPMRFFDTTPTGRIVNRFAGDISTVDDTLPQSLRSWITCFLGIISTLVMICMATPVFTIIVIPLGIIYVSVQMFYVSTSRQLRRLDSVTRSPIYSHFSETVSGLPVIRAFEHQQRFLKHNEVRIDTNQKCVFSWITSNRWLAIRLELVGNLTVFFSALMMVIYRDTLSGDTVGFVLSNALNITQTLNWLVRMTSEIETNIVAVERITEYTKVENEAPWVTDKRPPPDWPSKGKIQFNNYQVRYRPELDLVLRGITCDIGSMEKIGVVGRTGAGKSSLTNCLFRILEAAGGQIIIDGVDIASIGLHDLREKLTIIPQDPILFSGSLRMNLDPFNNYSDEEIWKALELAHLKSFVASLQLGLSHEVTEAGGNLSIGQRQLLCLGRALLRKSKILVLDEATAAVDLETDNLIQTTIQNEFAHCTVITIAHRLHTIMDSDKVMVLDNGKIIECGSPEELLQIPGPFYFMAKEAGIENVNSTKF

[26] = Fraction unbound in mouse plasma by equilibrium dialysis; type: ADME, cell-free; summary of the method: as §4
[27] = Fraction unbound in rat brain by equilibrium dialysis; type: ADME, tissue-based
Summary of the method: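 Percent free drug in rat brain tissue, measured by equilibrium dialysis.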

[28] = Unbound plasma concentration in Sprague-Dawley rat 15 mg/kg, ip after 4 hrs by ES-UPLC analysis; type: ADME, organism-based; settings: in vivo
[29] = Unbound drug level in brain of Sprague-Dawley rat at 15 mg/kg, ip after 4 hrs by ES-UPLC analysis; type: ADME, organism-based; settings: in vivo, BLD = below limit of detection
[30] = Drug level in CSF of Sprague-Dawley rat at 15 mg/kg, ip after 4 hrs by ES-UPLC analysis; type: ADME, organism-based, Cerebrospinal fluid; settings: in vivo, BLD = below limit of detection

Structure (SMILES): O=S(=O)(c1cc(F)c(O)c2ncccc12)N1CCCC1
- IC50 [1]: 0.00398 µM
- hepatocyte CLint [2]: 21 µL/min/1e6 cells
- IC50 [3]: 1.58 µM
- IC50 [4]: < 0.001 µM
- IC50 [5]: 3.98 µM
- F [6]: 73%
- half-life [7]: 2.8 h
- Vdss [8]: 2.2 L/kg
- efflux ratio [9]: 1.2
- Fu [10]: 0.6
- concentration at 1 h [11]: 110 ng/g
- concentration at 1 h [12]: 1820 ng/mL
- Cp(f) [13]: 23 nM
- Drug uptake(free) [14]: 35 nM
- concentration at 4 h [15]: 157 nM
- Ratio [16]: 6.8
- Ratio [17]: 4.4
- Kp uu at 4 h [18]: 3.3
- Activity [19]: 72%
- CSF DOPAC level (% of vehicle) [20]: 140%
- fraction unbound at 2 µM [21]: 0.49
- Activity [22]: Not Active
- inhibition (INH) [23]: Not Active
- inhibition (INH) [24]: Not Active
- inhibition (INH) [25]: Not Active

Structure (SMILES): O=S(=O)(c1ccc(O)c2ncccc12)N1CCCC1Cc1ccccc1 (stereo not given)
- IC50 [1]: 0.002 µM
- hepatocyte CLint [2]: 228 µL/min/1e6 cells
- IC50 [3]: 2 µM
- Fu [26]: 0.5
- fraction unbound [27]: 0.5
- concentration at 1 h [11]: 109 ng/g
- concentration at 1 h [12]: 235 ng/mL

Structure (SMILES): Cc1ccc(C(=O)c2cc(O)c(O)c([N+](=O)[O-])c2)cc1 [TOLCAPONE]
- Cp(f) [28]: 35 nM
- Drug uptake(free) [29]: Bld
- Drug uptake [30]: Bld
